According to ChEMBL document CHEMBL1255501, “Heteroresistance of Cryptococcus gattii to fluconazole” (2010):
The source made the active and inactive calls.

Legend:
Assay type in all cases: functional, organism-based
Conditions in all cases: Cryptococcus bacillisporus
[1] = tested on: Cryptococcus gattii species complex; test: Antimicrobial activity against fluconazole-resistant Cryptococcus gattii serotype B isolate B4506 at 64 ug/ml
How it was run: (§1)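 Strains were grown overnight in YPD broth at 30°C, washed, serially diluted in sterile saline and spotted at 3 μl onto YPD agar alone or YPD agar containing a xenobiotic: rhizoxin 0.5 μg/ml, gliotoxin 3.2 μg/ml or trichostatin A 64 μg/ml. Growth was compared by spot test.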

[2] = tested on: Cryptococcus gattii species complex; test: Antimicrobial activity against fluconazole-resistant Cryptococcus gattii serotype B isolate NIH200 at 64 ug/ml; how it was run: as §1
[3] = tested on: Cryptococcus gattii species complex; test: Antimicrobial activity against fluconazole-resistant Cryptococcus gattii serotype B isolate B3939 at 64 ug/ml; how it was run: as §1
[4] = tested on: Cryptococcus gattii species complex; test: Antimicrobial activity against fluconazole-resistant Cryptococcus gattii serotype C isolate H00581-1941 at 64 ug/ml
[5] = tested on: Cryptococcus gattii species complex; test: Antimicrobial activity against fluconazole-resistant Cryptococcus gattii serotype C isolate NIH257 at 64 ug/ml
[6] = tested on: Cryptococcus gattii species complex; test: Antimicrobial activity against fluconazole-resistant Cryptococcus gattii serotype B isolate NIH184 at 64 ug/ml; how it was run: as §1
[7] = tested on: Cryptococcus gattii species complex; test: Antimicrobial activity against fluconazole-resistant Cryptococcus gattii serotype B isolate NIH409 at 64 ug/ml; how it was run: as §1
[8] = tested on: Cryptococcus gattii species complex; test: Antimicrobial activity against fluconazole-resistant Cryptococcus gattii serotype C isolate NIH34 at 64 ug/ml
[9] = tested on: Cryptococcus gattii species complex; test: Antimicrobial activity against fluconazole-resistant Cryptococcus gattii serotype B isolate NIH189 at 64 ug/ml; how it was run: as §1
[10] = tested on: Cryptococcus gattii species complex; test: Antimicrobial activity against fluconazole-resistant Cryptococcus gattii serotype B isolate NIH771 at 64 ug/ml
[11] = tested on: Cryptococcus gattii species complex; test: Antimicrobial activity against fluconazole-resistant Cryptococcus gattii serotype B isolate NIH198 at 64 ug/ml; how it was run: as §1
[12] = tested on: Cryptococcus gattii species complex; test: Antimicrobial activity against fluconazole-resistant Cryptococcus gattii serotype B isolate NIH754 at 64 ug/ml; how it was run: as §1
[13] = tested on: Cryptococcus gattii species complex; test: Antimicrobial activity against fluconazole-resistant Cryptococcus gattii serotype B isolate B5763 at 64 ug/ml; how it was run: as §1
[14] = tested on: Cryptococcus gattii species complex; test: Antimicrobial activity against fluconazole-resistant Cryptococcus gattii serotype B isolate NIH412 at 64 ug/ml; how it was run: as §1
[15] = tested on: Cryptococcus gattii species complex; test: Antimicrobial activity against fluconazole-resistant Cryptococcus gattii serotype B isolate B5788 at 64 ug/ml; how it was run: as §1
[16] = tested on: Cryptococcus gattii species complex; test: Antimicrobial activity against fluconazole-resistant Cryptococcus gattii serotype B isolate NIH535 at 64 ug/ml; how it was run: as §1
[17] = tested on: Cryptococcus gattii species complex; test: Antimicrobial activity against fluconazole-resistant Cryptococcus gattii serotype C isolate H0058-1-818 at 64 ug/ml
[18] = tested on: Cryptococcus deuterogattii; test: Antimicrobial activity against fluconazole-resistant Cryptococcus gattii serotype B isolate NIH444 at 64 ug/ml; how it was run: as §1
[19] = tested on: Cryptococcus gattii species complex; test: Antimicrobial activity against fluconazole-resistant Cryptococcus gattii serotype B isolate RB3 at 64 ug/ml
[20] = tested on: Cryptococcus gattii species complex; test: Antimicrobial activity against fluconazole-resistant Cryptococcus gattii serotype B isolate NIH754 at 3.2 ug/ml; how it was run: as §1
[21] = tested on: Cryptococcus gattii species complex; test: Antimicrobial activity against fluconazole-resistant Cryptococcus gattii serotype C isolate H00581-1941 at 3.2 ug/ml
[22] = tested on: Cryptococcus gattii species complex; test: Antimicrobial activity against fluconazole-resistant Cryptococcus gattii serotype B isolate NIH189 at 3.2 ug/ml; how it was run: as §1
[23] = tested on: Cryptococcus gattii species complex; test: Antimicrobial activity against fluconazole-resistant Cryptococcus gattii serotype B isolate NIH184 at 3.2 ug/ml; how it was run: as §1
[24] = tested on: Cryptococcus gattii species complex; test: Antimicrobial activity against fluconazole-resistant Cryptococcus gattii serotype B isolate NIH412 at 3.2 ug/ml; how it was run: as §1
[25] = tested on: Cryptococcus gattii species complex; test: Antimicrobial activity against fluconazole-resistant Cryptococcus gattii serotype B isolate B4506 at 3.2 ug/ml; how it was run: as §1
[26] = tested on: Cryptococcus gattii species complex; test: Antimicrobial activity against fluconazole-resistant Cryptococcus gattii serotype B isolate NIH200 at 3.2 ug/ml; how it was run: as §1
[27] = tested on: Cryptococcus gattii species complex; test: Antimicrobial activity against fluconazole-resistant Cryptococcus gattii serotype C isolate NIH257 at 3.2 ug/ml
[28] = tested on: Cryptococcus gattii species complex; test: Antimicrobial activity against fluconazole-resistant Cryptococcus gattii serotype C isolate H0058-1-818 at 3.2 ug/ml
[29] = tested on: Cryptococcus gattii species complex; test: Antimicrobial activity against fluconazole-resistant Cryptococcus gattii serotype B isolate NIH409 at 3.2 ug/ml; how it was run: as §1
[30] = tested on: Cryptococcus gattii species complex; test: Antimicrobial activity against fluconazole-resistant Cryptococcus gattii serotype B isolate NIH535 at 3.2 ug/ml; how it was run: as §1
[31] = tested on: Cryptococcus deuterogattii; test: Antimicrobial activity against fluconazole-resistant Cryptococcus gattii serotype B isolate NIH444 at 3.2 ug/ml; how it was run: as §1
[32] = tested on: Cryptococcus gattii species complex; test: Antimicrobial activity against fluconazole-resistant Cryptococcus gattii serotype B isolate B3939 at 3.2 ug/ml; how it was run: as §1
[33] = tested on: Cryptococcus gattii species complex; test: Antimicrobial activity against fluconazole-resistant Cryptococcus gattii serotype B isolate B5763 at 3.2 ug/ml; how it was run: as §1
[34] = tested on: Cryptococcus gattii species complex; test: Antimicrobial activity against fluconazole-resistant Cryptococcus gattii serotype B isolate NIH771 at 3.2 ug/ml
[35] = tested on: Cryptococcus gattii species complex; test: Antimicrobial activity against fluconazole-resistant Cryptococcus gattii serotype B isolate NIH198 at 3.2 ug/ml; how it was run: as §1
[36] = tested on: Cryptococcus gattii species complex; test: Antimicrobial activity against fluconazole-resistant Cryptococcus gattii serotype B isolate RB3 at 3.2 ug/ml
[37] = tested on: Cryptococcus gattii species complex; test: Antimicrobial activity against fluconazole-resistant Cryptococcus gattii serotype B isolate B5788 at 3.2 ug/ml; how it was run: as §1
[38] = tested on: Cryptococcus gattii species complex; test: Antimicrobial activity against fluconazole-resistant Cryptococcus gattii serotype C isolate NIH34 at 3.2 ug/ml
[39] = tested on: Cryptococcus gattii species complex; test: Antimicrobial activity against fluconazole-resistant Cryptococcus gattii serotype C isolate H0058-1-818 at 0.5 ug/ml
[40] = tested on: Cryptococcus gattii species complex; test: Antimicrobial activity against fluconazole-resistant Cryptococcus gattii serotype B isolate NIH412 at 0.5 ug/ml; how it was run: as §1
[41] = tested on: Cryptococcus gattii species complex; test: Antimicrobial activity against fluconazole-resistant Cryptococcus gattii serotype B isolate NIH200 at 0.5 ug/ml; how it was run: as §1
[42] = tested on: Cryptococcus gattii species complex; test: Antimicrobial activity against fluconazole-resistant Cryptococcus gattii serotype B isolate NIH535 at 0.5 ug/ml; how it was run: as §1
[43] = tested on: Cryptococcus gattii species complex; test: Antimicrobial activity against fluconazole-resistant Cryptococcus gattii serotype B isolate NIH771 at 0.5 ug/ml; how it was run: as §1
[44] = tested on: Cryptococcus gattii species complex; test: Antimicrobial activity against fluconazole-resistant Cryptococcus gattii serotype B isolate NIH184 at 0.5 ug/ml; how it was run: as §1
[45] = tested on: Cryptococcus gattii species complex; test: Antimicrobial activity against fluconazole-resistant Cryptococcus gattii serotype C isolate NIH34 at 0.5 ug/ml
[46] = tested on: Cryptococcus gattii species complex; test: Antimicrobial activity against fluconazole-resistant Cryptococcus gattii serotype C isolate H00581-1941 at 0.5 ug/ml
[47] = tested on: Cryptococcus deuterogattii; test: Antimicrobial activity against fluconazole-resistant Cryptococcus gattii serotype B isolate NIH444 at 0.5 ug/ml; how it was run: as §1
[48] = tested on: Cryptococcus gattii species complex; test: Antimicrobial activity against fluconazole-resistant Cryptococcus gattii serotype B isolate NIH198 at 0.5 ug/ml; how it was run: as §1
[49] = tested on: Cryptococcus gattii species complex; test: Antimicrobial activity against fluconazole-resistant Cryptococcus gattii serotype B isolate B3939 at 0.5 ug/ml; how it was run: as §1
[50] = tested on: Cryptococcus gattii species complex; test: Antimicrobial activity against fluconazole-resistant Cryptococcus gattii serotype C isolate NIH257 at 0.5 ug/ml
[51] = tested on: Cryptococcus gattii species complex; test: Antimicrobial activity against fluconazole-resistant Cryptococcus gattii serotype B isolate B5788 at 0.5 ug/ml; how it was run: as §1
[52] = tested on: Cryptococcus gattii species complex; test: Antimicrobial activity against fluconazole-resistant Cryptococcus gattii serotype B isolate NIH409 at 0.5 ug/ml; how it was run: as §1
[53] = tested on: Cryptococcus gattii species complex; test: Antimicrobial activity against fluconazole-resistant Cryptococcus gattii serotype B isolate B5763 at 0.5 ug/ml; how it was run: as §1
[54] = tested on: Cryptococcus gattii species complex; test: Antimicrobial activity against fluconazole-resistant Cryptococcus gattii serotype B isolate NIH189 at 0.5 ug/ml; how it was run: as §1
[55] = tested on: Cryptococcus gattii species complex; test: Antimicrobial activity against fluconazole-resistant Cryptococcus gattii serotype B isolate B4506 at 0.5 ug/ml; how it was run: as §1
[56] = tested on: Cryptococcus gattii species complex; test: Antimicrobial activity against fluconazole-resistant Cryptococcus gattii serotype B isolate NIH754 at 0.5 ug/ml; how it was run: as §1
[57] = tested on: Cryptococcus gattii species complex; test: Antimicrobial activity against fluconazole-resistant Cryptococcus gattii serotype B isolate RB3 at 0.5 ug/ml

Measured: Activity

CC(/C=C/C(=O)NO)=C\[C@@H](C)C(=O)c1ccc(N(C)C)cc1
inactive: [1] | [2] | [3] | [4] | [5] | [6] | [7] | [8] | [9] | [10] | [11] | [12] | [13] | [14] | [15] | [16] | [17] | [18] | [19]

CN1C(=O)[C@]23CC4=CC=C[C@H](O)[C@H]4N2C(=O)[C@@]1(CO)SS3
inactive: [20] | [21] | [22] | [23] | [24] | [25] | [26] | [27] | [28] | [29] | [30] | [31] | [32] | [33] | [34] | [35] | [36] | [37] | [38]

CO[C@@H](/C(C)=C/C=C/C(C)=C/c1coc(C)n1)[C@@H](C)[C@@H]1C[C@H](O)[C@@]2(C)O[C@@H]2/C=C/[C@@H](C)[C@H]2C[C@H](CC(=O)O2)C[C@@H]2O[C@H]2C(=O)O1
inactive: [39] | [40] | [41] | [42] | [43] | [44] | [45] | [46] | [47] | [48] | [49] | [50] | [51] | [52] | [53] | [54] | [55] | [56] | [57]
